Laboratory results: ChEMBL document CHEMBL1132203, “Synthesis and biological properties of novel pyridinioalkanoyl thiolesters (PATE) as anti-HIV-1 agents that target the viral nucleocapsid protein zinc fingers” (J Med Chem, 1999)

Columns and labels:
[1] = tested on: Human immunodeficiency virus 1; assay: Effective antiviral concentration against HIV-1 infected CEM-SS cells; type: functional, organism-based; details: Human immunodeficiency virus 1, CEM-SS
How it was run: (§1)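 CEM-SS cells infected with HIV-1 RF at MOI 0.01, scored by XTT dye-reduction cytoprotection. EC50 is the concentration giving 50% protection of infected cells. IC50 is the concentration causing 50% cytotoxicity (growth inhibition). High test concentration 316 μM.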

[2] = tested on: Human immunodeficiency virus 1; assay: Antiviral activity against HIV-1 infected CEM-SS cells was determined in XTT cytoprotection assay; type: functional, organism-based; details: Human immunodeficiency virus 1, CEM-SS; how it was run: as §1
[3] = tested on: Human immunodeficiency virus 1; assay: Nucleocapsid p7 protein (NCp7) zinc finger domain reactivity was measured by Trp37 fluorescence assay expressed as the average decrease in relative fluorescence units over 30 min; type: functional
How it was run: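 Recombinant HIV-1 NCp7 (pET3A construct expressed in E. coli BL21); intrinsic fluorescence of Trp37 in the C-terminal zinc finger monitored over 30 min after compound addition. Value is the mean fall in relative fluorescence units per minute across 30 min, taken as a readout of Zn ejection. Dithiane or DIBA-1 served as reference. Where glutathione pretreatment was used, 2 mM compound was held 2 h at 37 °C with 2–8 M excess reduced glutathione, then diluted 40-fold to 50 μM final compound.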

[4] = target: Human immunodeficiency virus type 1 reverse transcriptase (Human immunodeficiency virus 1, UniProt Q72547); assay: 50% Inhibitory activity against reverse transcriptase; No inhibition at a highest dose of 100 uM
How it was run: (§2)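 Top test level 100 μM; IC50 is the concentration inhibiting 50% of the indicated activity, with reference inhibitors run as positive controls. Integrase uses recombinant HIV-1 integrase, scored on 3'-processing and strand transfer. Protease uses recombinant HIV-1 protease cleaving the peptide Ala-Ser-Glu-Asn-Try-Pro-Ile-Val-amide, read by HPLC. Reverse transcriptase uses recombinant HIV-1 RT on rAdT and rCdG template/primers.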

[5] = target: Human immunodeficiency virus type 1 integrase (Human immunodeficiency virus 1, UniProt Q7ZJM1); assay: 50% Inhibitory activity against Integrase; No inhibition at a highest dose of 100 uM; how it was run: as §2
Sequence of Human immunodeficiency virus type 1 integrase (Q7ZJM1 whole entry): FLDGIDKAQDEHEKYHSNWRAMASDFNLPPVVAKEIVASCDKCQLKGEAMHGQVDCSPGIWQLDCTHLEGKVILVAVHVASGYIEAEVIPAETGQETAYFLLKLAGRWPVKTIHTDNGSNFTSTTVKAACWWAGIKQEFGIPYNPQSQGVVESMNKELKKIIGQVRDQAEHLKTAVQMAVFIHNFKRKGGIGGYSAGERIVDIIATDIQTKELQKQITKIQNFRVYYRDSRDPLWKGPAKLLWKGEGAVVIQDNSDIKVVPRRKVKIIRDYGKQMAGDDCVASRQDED

[6] = 50% Inhibitory activity against attachment; No inhibition at a highest dose of 100 uM
[7] = target: Human immunodeficiency virus type 1 protease (Human immunodeficiency virus 1, UniProt Q72874); assay: 50% Inhibitory activity against protease; No inhibition at a highest dose of 100 uM; how it was run: as §2
[8] = 50% Inhibitory activity against fusion; No inhibition at a highest dose of 100 uM

SMILES | EC50 [1] [µM] | IC50 [2] [µM] | Activity [3] [RFU min-1] | IC50 [4] | IC50 [5] | Zinc finger reactivity [3] [RFU min-1] | IC50 [6] | IC50 [7] | IC50 [8]
NS(=O)(=O)c1ccc(NC(=O)CNC(=O)c2ccccc2SSc2ccccc2C(=O)NCC(=O)Nc2ccc(S(N)(=O)=O)cc2)cc1 | 1.6 | 17.6 | 7.9 |  |  |  |  |  | 
O=C(CCCC[n+]1ccccc1)Sc1ccccc1C(=O)Nc1ccc(S(=O)(=O)c2ccc(NS(=O)(=O)Cc3ccccc3[N+](=O)[O-])cc2)cc1.[Br-] | 2.9 | > 316 | 0.86 |  |  |  |  |  | 
NS(=O)(=O)c1ccc(Cn2sc3ccccc3c2=O)cc1 | 13.8 | 53.7 | 2.7 |  |  |  |  |  | 
CC(=O)NS(=O)(=O)c1ccc(NC(=O)c2ccccc2SC(=O)CCCCC[n+]2ccccc2)cc1.[Br-] | 10.5 | 69.7 | 1.9 |  |  |  |  |  | 
O=C(CCCC[n+]1ccccc1)Sc1ccccc1C(=O)Nc1ccc(S(=O)(=O)c2ccc([N+](=O)[O-])cc2)cc1.[Br-] | 5.5 | > 316 |  | No inhibition | No inhibition | 4.1 | No inhibition |  | 
CC(=O)NS(=O)(=O)c1ccc(NC(=O)c2ccccc2SC(=O)CCCCBr)cc1 | 3.8 | 184 |  | No inhibition | No inhibition | 1.8 | No inhibition | No inhibition | No inhibition
CC(=O)NS(=O)(=O)c1ccc(NC(=O)c2ccccc2SC(=O)CCCC[n+]2ccccc2)cc1.[Br-] | 6.2 | > 316 |  | No inhibition | No inhibition | 3.6 | No inhibition | No inhibition | 
CC(=O)Nc1ccc(S(=O)(=O)Nc2ccc(S(=O)(=O)c3ccc(-n4sc5ccccc5c4=O)cc3)cc2)cc1 | 9.6 | 188 | 7.9 |  |  |  |  |  | 
CC(=O)NS(=O)(=O)c1ccc(NC(=O)c2ccccc2SC(=O)CCC[n+]2ccccc2)cc1.[Br-] | 10.1 | 175 | 2.2 |  |  |  |  |  | 
CC(=O)Nc1ccc(S(=O)(=O)c2ccc(NC(=O)c3ccccc3SSc3ccccc3C(=O)Nc3ccc(S(=O)(=O)c4ccc(NC(C)=O)cc4)cc3)cc2)cc1 | 1.5 | 160 | 5.9 |  |  |  |  |  | 
COc1ccc(C(=O)Sc2ccccc2C(=O)Nc2ccc(S(=O)(=O)NC(C)=O)cc2)cc1 | 2.8 | 43.7 | 3.5 |  |  |  |  |  | 
CC(=O)Nc1cccc(S(=O)(=O)c2cccc(NC(=O)c3ccccc3SC(=O)CCCC[n+]3ccccc3)c2)c1.[Br-] | 4.9 | 205 | 1.1 |  |  |  |  |  | 
NS(=O)(=O)c1ccc(CCn2sc3ccccc3c2=O)cc1 | 2 | 45.5 | 2.7 |  |  |  |  |  | 
O=C(Nc1ccc(S(=O)(=O)c2ccc(NC(=O)c3ccccc3SSc3ccccc3C(=O)Nc3ccc(S(=O)(=O)c4ccc(NC(=O)c5ccc([N+](=O)[O-])cc5)cc4)cc3)cc2)cc1)c1ccc([N+](=O)[O-])cc1 | 78 | > 316 | 2.9 |  |  |  |  |  | 
COc1ccc(C(=O)Nc2ccc(S(=O)(=O)c3ccc(NC(=O)c4ccccc4SSc4ccccc4C(=O)Nc4ccc(S(=O)(=O)c5ccc(NC(=O)c6ccc(OC)cc6)cc5)cc4)cc3)cc2)cc1 | 3.8 | 79.6 | 6.9 |  |  |  |  |  | 
Nc1ccc(S(=O)(=O)c2ccc(NC(=O)c3ccccc3SSc3ccccc3C(=O)Nc3ccc(S(=O)(=O)c4ccc(N)cc4)cc3)cc2)cc1 | 4.3 | > 316 | 3.3 |  |  |  |  |  | 
O=C(Nc1ccc(S(=O)(=O)c2ccc([N+](=O)[O-])cc2)cc1)c1ccccc1SSc1ccccc1C(=O)Nc1ccc(S(=O)(=O)c2ccc([N+](=O)[O-])cc2)cc1 | 12.2 | > 316 | 2.9 |  |  |  |  |  | 
CC(=O)NS(=O)(=O)c1ccc(NC(=O)c2ccccc2SC(=O)CCCC[n+]2cccc(Cl)c2)cc1.[Br-] | 54 | 264 | 0.2 |  |  |  |  |  | 
O=C(CCCCBr)Sc1ccccc1C(=O)Nc1ccc(S(=O)(=O)c2ccc([N+](=O)[O-])cc2)cc1 | 1.6 | 21.7 | 1 |  |  |  |  |  | 
Nc1cccc(S(=O)(=O)c2cccc(NC(=O)c3ccccc3SSc3ccccc3C(=O)Nc3cccc(S(=O)(=O)c4cccc(N)c4)c3)c2)c1 | 1 | 81.5 | 0.92 |  |  |  |  |  | 
CC(=O)Nc1cccc(S(=O)(=O)c2cccc(NC(=O)c3ccccc3SSc3ccccc3C(=O)Nc3cccc(S(=O)(=O)c4cccc(NC(C)=O)c4)c3)c2)c1 | 0.62 | 59.1 | 2 |  |  |  |  |  | 
CC(=O)NS(=O)(=O)c1ccc(NC(=O)c2cccc(NC(=O)CCCl)c2)cc1 | 38 | 103 | 3.9 |  |  |  |  |  | 
